Test results from ChEMBL document CHEMBL4513216, “Probing the Open Global Health Chemical Diversity Library for Multistage-Active Starting Points for Next-Generation Antimalarials” (ACS Infect Dis, 2020).

Assay: Toxicity liver stage against HepG2, at 10uM
Format: cell-based
Design: test concentration 10 uM, cell line HepG2-A16-CD81EGFP
Conditions: human, HepG2-A16-CD81EGFP cells; read-out: INHIBITION
Method in brief: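 Uninfected HepG2-A16-CD81EGFP cells, 3 × 10^3 per well, 1536-well, plated on prespotted compound at 10 μM final, parasite-free screening media added to match infected plates; puromycin 10 μM positive, DMSO 0.5% negative; run in parallel with 48 h PbLuc assay at 37 °C, 5% CO2; viability by CellTiter-Glo luminescence, normalized to controls.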

Row | Structure (SMILES) | cytotoxicity at 10 µM [%]
1 | CCN(CC(=O)NC(C)C)S(=O)(=O)N1CCCCCC1 | 2.37
2 | CCN(CC)C[C@H]1CN2CC[C@H]1C[C@@H]2CNC(=O)Nc1ccsc1 | -17.8
3 | Cc1ccccc1CSc1ncccc1C(=O)N(C)C | -7.24
4 | COc1ccc(C(=O)N(CCO)Cc2ccccc2)c(OC)n1 | 3.33
5 | O=C(c1cccnc1SCc1ccccc1)N1CCOCC1 | 4.74
6 | O=C(N[C@H]1CCCC[C@@H]1O)c1cccc(-c2nc3ccccc3[nH]2)c1 | -3.65
7 | COCC(=O)N1CCC(=O)N(C2CCCC2)Cc2cc(F)ccc21 | -3.3
8 | O=C(COc1coc(CN2CCCC2)cc1=O)Nc1cc(Cl)ccc1Cl | -1.71
9 | CCOC(=O)CCC(=O)N1CC(c2nc(Cc3ccccc3)no2)C1 | -2.42
10 | O=C(NCCN1CCOCC1)c1cc2c(s1)CCN2Cc1cccnc1 | -7.98
11 | CC(C)NC(=O)[C@H]1CCS(=O)(=O)[C@@H]2CN(c3ncc(F)cn3)C[C@H]12 | -136
12 | CC(C)N(C)C(=O)C1=NOC2(CCN(C(=O)c3ccnnc3)C2)C1 (stereo unspecified) | -119
13 | Cc1noc([C@@H]2C[C@H]3OCC[C@H]3N(S(=O)(=O)N(C)C)C2)n1 | -122
14 | Cc1nc(CN2CCO[C@H]3CN(C(=O)Cc4cccs4)C[C@H]32)cs1 | -124
15 | Cc1nc(C(=O)N2C[C@@H]3COC[C@]3(COCc3cccnc3)C2)cs1 | -1.92
16 | COc1cc2[nH]c(C(=O)O)cc2c(OC)c1C | -1.51
17 | Cc1ccc(CN(C)CC2(O)CCCN(C)C2)o1 (stereo unspecified) | -8.08
18 | CCn1nc(C)c2nc(C(C)C)nc(NCCCn3ccnc3)c21 | 10.8
19 | CCn1cc(Br)c(C(=O)NCc2cnn(C)c2)n1 | -11.9
20 | Nc1nc(N)c2c(n1)OC1(CCN(C(=O)CC3CCNCC3)CC1)C2 | 5.41
21 | CN(C)c1cc(C2CCCN2C(=O)c2noc3c2CCCC3)ccn1 (stereo unspecified) | 9.13
22 | Cc1ccc(C(=O)N2CCOC(c3ncc(CN(C)C)[nH]3)C2)cc1F (stereo unspecified) | 0.388
23 | CCN1C(=O)CC[C@@H]2N(C(=O)CCn3nccc3C)CCCC[C@@]21C | -3.41

Row | Structure (SMILES) | cytotoxicity at 10 µM [%]
24 | CNc1cc(C)nc(C2COCCN2CCOc2ccc(F)cc2)n1 (stereo unspecified) | 3.18
25 | O=C(C1CCC1)N1CCC(c2ncc3c(n2)CCNC3)CC1 | -25.1
26 | Cc1ccc(-n2c(SCC(=O)O)nnc2-c2ccccc2)cc1 | -19.3
27 | CN1CC(=O)N(C2CCNCC2)Cc2c(NC3CCC3)ncnc21 | 3.9
28 | O=C(CN1CCCCCC1=O)NC1CCc2nccn2C1 (stereo unspecified) | 2.8
29 | Fc1cccc(C(NCc2ncc[nH]2)c2ccccn2)c1 (stereo unspecified) | 3.95
30 | C[C@H](O)c1cnn(-c2ccccc2)c1 | 0.503
31 | COC(C)c1noc(CN(C)c2nccnc2C#N)n1 (stereo unspecified) | 0.462
32 | CC(CNC(=O)NCc1ccco1)N1CCc2sccc2C1 (stereo unspecified) | -11.5
33 | CNC(=O)N(C)CC1(c2ccc(Br)cc2)CC1 | -9.6
34 | COCCCn1ccc(NC2CCOCC2)n1 | 3.31
35 | Cn1ccc2c(C(=O)NCC3(C(N)=O)CCOCC3)cccc21 | -1.21
36 | CCOc1ccnc(N2CCCN(c3nc(CC)ns3)CC2)n1 | 1.19
37 | CC(=O)N(C)CC(=O)NC1(c2ccc(Br)cc2)CC1 | -10.7
38 | c1ccc(Cc2noc(CN3CCCC3C3CCCCC3)n2)cc1 (stereo unspecified) | 11.9
39 | CCNC(=O)CN1CCOC(c2ccccc2C(F)(F)F)C1 (stereo unspecified) | 3.09
40 | Cn1nnnc1SC1CCCN(c2cccc(F)c2)C1=O (stereo unspecified) | 3.85
41 | Cc1cc(CN2CCc3nn(C)c(=O)cc3C2)no1 | -9.01
42 | CCc1nc(CCNC(=O)Nc2cccc(C(=O)NC)c2C)cs1 | -11.2
43 | Cc1cc(NC2CCc3nc(C)nn3C2)n2ncnc2n1 (stereo unspecified) | -6.29
44 | CC(=O)c1c(F)cccc1N1CCC(C(N)=O)CC1 | 6.75
45 | Cc1nc(CC(=O)N2CCN(Cc3ccc(C#N)cc3)CC2)cs1 | 1.91
46 | Cc1noc(CCCC(=O)N(CCC(=O)O)Cc2ccc(F)c(F)c2)n1 | -11.3

Row | Structure (SMILES) | cytotoxicity at 10 µM [%]
47 | Cc1n[nH]c(C)c1NC(=O)Nc1cccnc1N1CCCC1 | -14
48 | CC1CCN(S(=O)(=O)NC2CCCCNC2=O)CC1 (stereo unspecified) | 14
49 | CC(C)(C)CC(=O)NCC(=O)Nc1ccn(Cc2ccncc2)n1 | 13.2
50 | CCc1sc(C(=O)Nc2cnn(CC(=O)NC3CC3)c2)cc1C | -2.17
51 | N#Cc1ccnc(N2CCN(C(=O)c3ccc4c(c3)CCO4)CC2)c1 | -5.75
52 | COC(=O)NC1(C(=O)Nc2ccc(-c3ncc[nH]3)cc2)CCCC1 | -14.4
53 | CC(C)COCCCNC(=O)NC(C)c1ccc(-n2cncn2)cc1 (stereo unspecified) | 2.42
54 | Cc1ccccc1CS(=O)(=O)CC(=O)N(C)Cc1cccc(F)c1 | 4.8
55 | Cc1cccc(CN(Cc2ccccn2)S(=O)(=O)N(C)C(C)C)c1 | -5.02
56 | CC(C)(C)OC(=O)N1CSC[C@@H]1C(=O)NCc1cccc(C#N)c1 | -5.88
57 | CC(C)OCCC(=O)Nc1ncn(CC(=O)N2CCCCCC2)n1 | -1.61
58 | CC(=O)N1CCN(C(=O)NCCCN(C)S(C)(=O)=O)CC1 | -7.33
59 | Cc1cc(C(=O)N2CCCC2)ccc1NCCO | -3.87
60 | O=C(CCn1c(=O)oc2ccccc21)NCC(O)c1ccc(F)c(F)c1 (stereo unspecified) | -12.5
61 | Cc1oc(C(=O)O)cc1S(=O)(=O)Nc1ccc(Cl)c(Cl)c1 | -0.532
62 | Cc1ccc(C)c(Sc2nccn(C)c2=O)c1 | 6.43
63 | C=C(C)CNC(C)c1ccc(S(C)(=O)=O)c(F)c1 (stereo unspecified) | 0.563
64 | Cn1cc(CN2CCN(Cc3nccn3C)CC2)cn1 | 15.5
65 | CC(CNC(=O)N1CCN(CC(F)F)CC1)Cc1cccs1 (stereo unspecified) | -4.92
66 | CSCC(C)(O)CNC(=O)c1ccc(Br)cc1C (stereo unspecified) | 1.57
67 | Cn1cc(Br)c(=O)c(NS(=O)(=O)c2ccc(F)cc2)c1 | -8.87
68 | CC(CN1CCOCC1)NC(=O)N(C)Cc1ccc(Cl)s1 (stereo unspecified) | 7.21
69 | CC(C)Oc1ncc(C(=O)N2CCC(NC(=O)C3CC3)CC2)cc1Cl | -20.8

Row | Structure (SMILES) | cytotoxicity at 10 µM [%]
70 | Cc1ccc(N2CCCN(C(=O)c3cc(Cl)c[nH]3)CC2)nn1 | -9.12
71 | Cc1nc(C)n(CC2CN(CC(=O)Nc3cccnc3)CCO2)n1 (stereo unspecified) | -12
72 | Cc1cn(CC(=O)N(C)Cc2cccc3ncccc23)c(=O)[nH]c1=O | 14.2
73 | Cc1cccnc1CN1CCN(c2noc(-c3ccccc3)n2)CC1 | 8.09
74 | COCc1cc(CNCc2c(C)n(CC(N)=O)c3ccccc23)n[nH]1 | -0.31
75 | CC(=O)c1cnc(NCCc2csc(-c3cnccn3)n2)nc1C | 6.09
76 | CCNC(=O)[C@@H]1C[C@H](N)CN1C(=O)C1(c2ccc(OC)cc2)CCCC1 | 5.67
77 | Cc1ccoc1C(=O)N1CCC(n2cc(-c3ccsc3)nn2)CC1 | 5.02
78 | c1cncc(C[C@@H]2CC[C@H](CN3CCCOCC3)O2)c1 | 2.13
79 | COc1ccc(-n2c(CCC(=O)O)nc3ccccc32)cc1CO | -0.334
80 | COCc1noc(CCNC(=O)c2ccc(C3CCCO3)s2)n1 (stereo unspecified) | 3.19
81 | CN1CCN(Cc2cnc(S(=O)(=O)CC3CC3)n2CC2CCCO2)CC1 (stereo unspecified) | -2.87
82 | COc1ccccc1-n1cc(C(=O)NCCCn2ccnn2)cn1 | -6.01
83 | Cc1cnc(C)c(N2CC[C@H](N3CCOCC3)[C@H](CCCO)C2)n1 | 6.12
84 | Cn1ncc(N2CCC(CNC(=O)[C@@H](N)c3ccccc3)CC2)cc1=O | 4.18
85 | O=C(c1ccc(=O)[nH]c1)N1CCCC2(C=Cc3ccccc3O2)CC1 (stereo unspecified) | 12.5
86 | Cc1cccc(CN(C(=O)CS(C)(=O)=O)C(C)C)c1 | 1.68
87 | CCCN1CC2(CCN(c3ccc(C(C)=O)cn3)CC2)CC1C(=O)O (stereo unspecified) | -0.909
88 | CCC/C=C/c1ccc(CN2CCN(C)CC2)cn1 | -8.61
89 | COC(=O)CCC(=O)NCc1cccnc1N1CCc2ccccc2C1 | -8.09
90 | COc1cccc2c1OCC(CNC(=O)Cc1c(C)nc(N)nc1C)C2 (stereo unspecified) | -140
91 | COCCN(C)CCN1CC2(CCN(C3CCCNC3)CC2)OC1=O (stereo unspecified) | 2.28
92 | CCN1CC(C(=O)N2CCC(Oc3ccccc3Cl)CC2)CC1=O (stereo unspecified) | -22.4

Row | Structure (SMILES) | cytotoxicity at 10 µM [%]
93 | CN(CCc1ccccc1)Cc1cc(C(=O)N2CCN(C)C(=O)C2)no1 | -11.6
94 | Cc1nccn1C1CCCN(C(=O)c2sccc2-n2cnnn2)C1 (stereo unspecified) | -12.2
95 | CCN1CC(C(=O)NCc2ccnc(-n3cccn3)c2)CC1=O (stereo unspecified) | -9.3
96 | CCc1nc(CC(=O)N2CCn3c(CC)nnc3C2)cs1 | -11.4
97 | Cc1cc(C(=O)NCCN2CCCC(C)C2)nn1C (stereo unspecified) | -2.79
98 | Cc1cnn(CC(C)NCc2csc(-c3ccco3)n2)c1 (stereo unspecified) | 3.44
99 | COCCN1CCN(Cc2c(C3CCNCC3)[nH]c3ncccc23)CC1 | -23.2
100 | Cc1nn(C)c(Cl)c1CNCc1cccnc1N1CCCCC1 | -145
101 | O=C(NCc1ccccn1)[C@]12COC[C@H]1CN(Cc1ccccc1F)C2 | 6.81
102 | Cc1nc2sccn2c1CN(CCCN(C)C)Cc1ccccn1 | 3.38
103 | O=C(C1CCCO1)N1CCCn2c(nnc2Cn2ccnc2)C1 (stereo unspecified) | 15.7
104 | FC1(F)CCN(Cc2ccncc2)CC12CCN(c1cnccn1)C2 (stereo unspecified) | 3.19
105 | CCOCC(=O)N1CCC2(CC1)COC(COCc1ccccn1)C2 (stereo unspecified) | -127
106 | O=C(O)c1c(-c2ccncc2)ncc2c1CCN(C1CCOC1)C2 (stereo unspecified) | 15
107 | Cc1nc(COCc2cnc3n2CCN(C2CCC2)C3C)cs1 (stereo unspecified) | -3.82
108 | CC(C)c1nn(C)c(N(C)C)c1CNC1CCOc2c(F)cccc21 (stereo unspecified) | -1.99
109 | CC(C)N(C)Cc1cnc2n1CCN(C(=O)Cc1ccsc1)C2 | -118
110 | COc1cccc(C=CCCN2CCCN(C(C)=O)CC2)c1 | 6.67
111 | O=C1OCCN1CC(=O)N1C[C@@H]2CC[C@H]1CN(C(=O)c1ccccc1)C2 | 5.46
